The values below come from PubChem BioAssay.

The structures appear in SMILES notation. The source made the active and inactive calls.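 Rule for the calls, unless noted: active = potentiation averaged over duplicate wells exceeding buffer-only control mean by more than 3 SD; inactive = the rest.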

Chain of Potassium voltage-gated channel subfamily KQT member 2 (Rattus norvegicus) (O88943 whole entry, looked up): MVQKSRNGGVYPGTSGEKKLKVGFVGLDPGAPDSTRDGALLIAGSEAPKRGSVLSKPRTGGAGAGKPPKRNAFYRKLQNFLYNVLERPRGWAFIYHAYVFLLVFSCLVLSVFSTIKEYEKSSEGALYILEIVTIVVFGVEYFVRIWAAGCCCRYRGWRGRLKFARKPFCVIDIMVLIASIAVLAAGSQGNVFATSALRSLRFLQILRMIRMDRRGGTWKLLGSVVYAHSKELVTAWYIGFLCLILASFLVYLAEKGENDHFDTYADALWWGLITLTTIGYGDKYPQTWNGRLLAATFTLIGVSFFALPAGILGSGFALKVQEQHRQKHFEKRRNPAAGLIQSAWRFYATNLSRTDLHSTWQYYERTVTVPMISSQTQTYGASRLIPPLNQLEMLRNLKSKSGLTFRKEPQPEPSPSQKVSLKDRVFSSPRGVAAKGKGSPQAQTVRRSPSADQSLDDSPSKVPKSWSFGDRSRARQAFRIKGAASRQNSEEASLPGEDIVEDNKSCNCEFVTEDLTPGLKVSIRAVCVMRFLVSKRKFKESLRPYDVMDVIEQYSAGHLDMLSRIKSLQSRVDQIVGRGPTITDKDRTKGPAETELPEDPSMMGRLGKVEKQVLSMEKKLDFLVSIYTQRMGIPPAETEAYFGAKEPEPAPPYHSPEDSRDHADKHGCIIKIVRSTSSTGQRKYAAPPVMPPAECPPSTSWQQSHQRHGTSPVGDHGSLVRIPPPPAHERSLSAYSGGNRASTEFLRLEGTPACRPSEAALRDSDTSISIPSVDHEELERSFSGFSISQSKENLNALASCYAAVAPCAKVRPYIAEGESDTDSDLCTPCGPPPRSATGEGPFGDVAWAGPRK
Chain of Potassium voltage-gated channel subfamily KQT member 1 (Homo sapiens) (P51787 whole entry, looked up): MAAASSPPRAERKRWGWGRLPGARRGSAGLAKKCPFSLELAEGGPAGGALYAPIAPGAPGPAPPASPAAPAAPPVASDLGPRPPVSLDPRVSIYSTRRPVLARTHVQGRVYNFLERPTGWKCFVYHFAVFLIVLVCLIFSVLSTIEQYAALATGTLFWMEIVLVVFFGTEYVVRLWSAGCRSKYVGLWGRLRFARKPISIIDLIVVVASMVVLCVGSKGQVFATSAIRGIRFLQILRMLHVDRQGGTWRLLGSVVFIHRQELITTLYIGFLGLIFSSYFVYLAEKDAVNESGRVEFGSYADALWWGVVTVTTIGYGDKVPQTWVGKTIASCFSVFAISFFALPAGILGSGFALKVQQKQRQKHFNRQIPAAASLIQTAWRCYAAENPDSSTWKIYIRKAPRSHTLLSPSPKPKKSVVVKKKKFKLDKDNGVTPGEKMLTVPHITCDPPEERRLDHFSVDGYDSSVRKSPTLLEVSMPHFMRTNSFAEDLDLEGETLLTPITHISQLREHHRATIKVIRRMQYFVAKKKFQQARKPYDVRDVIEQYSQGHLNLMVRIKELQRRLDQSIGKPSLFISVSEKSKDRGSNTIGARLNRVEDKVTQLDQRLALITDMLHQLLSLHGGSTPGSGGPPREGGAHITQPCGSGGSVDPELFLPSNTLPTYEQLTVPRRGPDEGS

Tested on in the first test: not listed separately
Put plainly: nonspecific flux increase, KCNQ1-free cells – parental CHO cells, counter-screen for KCNQ1 potentiator project (AID 493006;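 active = duplicate-averaged activation above buffer control mean plus 5 SD of those controls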;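 note: fluorescence ratio of max minus min over baseline after K+ and Tl+ depolarization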). As to conditions: parental CHO-K1 cells, FluxOR thallium flux, at 10 µM; active compounds read high. In a few lines:
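Assay system: parental CHO-K1 cells lacking KCNQ1, loaded with FluxOR thallium dye; timing: dye 90 min RT, compound 20 min RT; signal: kinetic thallium-flux fluorescence; repeats: duplicate wells per compound, percent values averaged; benchmarks: buffer and R-L3 controls; reagent: Potassium/thallium depolarization pulse; read-out: fluorescence change ratio scaled 0% buffer, 100% R-L3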
For `Cc1ccc(-n2c(=S)[nH]c3c(oc4ccccc43)c2=O)cc1C`, the activation is 160% (active).
Same read-out and setting: in the case of `O=C(NC(=S)NCCc1ccccc1)c1cccc(Cl)c1` it was 182% (active); in that of `O=C(NC(=S)Nc1ccccc1Cl)c1ccco1`, 140% (active); in that of `S=c1[nH]cnc2sc(-c3ccccc3)cc12`, 520% (active).
On the same count and under the same terms, in the case of `Cc1cccc(C(=O)NNC(=O)C(=O)NC(C)(C)C)c1` it was 159% (active).

Another test concerns the target Potassium voltage-gated channel subfamily KQT member 1 (Homo sapiens) (UniProt P51787). In words: enhancement of KCNQ1 channel thallium flux – FluxOR thallium flux, CHO cells, duplicates, confirmation (AID 493007).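 For outcome: cells depolarized by a potassium plus thallium sulfate stimulus after compound.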 Particulars: KCNQ1 cell line, FluxOR thallium flux fluorescence, at 10 µM; active compounds read high, % of reference activator effect, buffer zero. The procedure, abridged:
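material = CHO cells stably expressing the KCNQ1 potassium channel | repeats = duplicate wells per compound | measure = percent activation between buffer and R-L3 responses | signal = FluxOR thallium-flux fluorescence, kinetic read | schedule = FluxOR dye loading 90 min, compound exposure 20 min, room temperature | control set = buffer and R-L3 controls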
Consider `Oc1c(Br)cc(Br)cc1C=NCc1ccc(F)cc1`, for which the outcome was inactive.
Regarding `O=c1c(O)c(-c2ccc3c(c2)OCO3)oc2ccccc12`, the potentiation was 41.5% (active).
Regarding `Cc1ccc(-c2csc3nc[nH]c(=S)c23)cc1C`, the potentiation is 56.5% (active).
As for `O=C(Nc1cc([N+](=O)[O-])ccc1N1CCCC1)c1cccs1`, the outcome was inactive.
With `O=C(NC(=S)Nc1ccc(N2CCOCC2)c(Cl)c1)c1sc2ccccc2c1Cl`, the potentiation was 35.5% (active).
With `CC(=O)c1ccc(N2CCN(C(=O)c3ccc(NC(=O)C4CCCO4)cc3)CC2)cc1` (stereo not given), the outcome was inactive.
On to `CC(=O)Nc1cc(NC(C)=O)cc(C(=O)OC(C)C(=O)Nc2ccc(S(=O)(=O)N3CCCC3)cc2)c1` (stereo not given), for which the potentiation was 54% (active).
For the molecule `O=C(N/N=C/c1c[nH]c2ccccc12)C1COc2ccccc2O1` (stereo not given), the result was inactive.
As for `CCCCn1c(=S)[nH]c2ncccc2c1=O`, the potentiation is 34.5% (active).
In the case of `CN(Cc1nccs1)C(=O)c1ccc(OC2CCN(Cc3ccccn3)CC2)cc1`, the result was inactive.
On the same count and under the same terms, as for `Cc1ccccc1OC(=O)n1c(=S)oc2cc(Cl)ccc21`, the entry is “inactive”; as for `CCOc1ccc(N2CC(C(=O)Nc3cc(Cl)ccc3-n3cncn3)CC2=O)cc1` (stereo not given), “inactive”.
Take `COc1ccccc1NC(=O)C(=O)NNC(=O)COc1ccc2ccccc2c1`: the potentiation was 174% (active).
In the case of `Cc1cccc(NC(=S)NC(=O)c2cc(-c3ccccc3)nc3ccccc23)c1`, the potentiation is 32% (active).
Same read-out and setting: in the case of `CCCCCn1c(=O)c2ccccc2n2c(=S)[nH]nc12` it was 39% (active).
Consider `COC(=O)c1sc(-c2ccccc2)cc1NC(=O)C1CC1`, for which the result was inactive.
Consider `Cc1ccc(N=Nc2ccc(O)c3ncccc23)cc1`, for which the potentiation is 52.5% (active).
On the same count and under the same terms, in the case of `S=c1[nH]c(-c2ccccc2)cn1/N=C/c1cccc2ccccc12` it was 65.5% (active).
Regarding `CCCN(CCC)CCNC(=O)Cn1cnc2sc(C)c(S(=O)(=O)N3CCOCC3)c2c1=O`, the outcome was inactive.
In the case of `CCOc1ccc(S(=O)(=O)N2CCCC(C(=O)NCCN3CCOCC3)C2)cc1Cl` (stereo not given), the potentiation was 108% (active).
Consider `CCOC(=O)c1c(CN2CCN(CCO)CC2)n(C)c2cc(Br)c(OC)cc12`, for which the outcome was inactive.
For `CC(C)n1cc(NC(=O)c2cc(-c3ccccc3)on2)cn1`, the potentiation was 35.5% (active).
On the same count and under the same terms, as for `COc1ccccc1-n1cnc2cc(NCc3ccco3)ccc21`, the figure is 34.5% (active).
Consider `O=c1cc(N2CCc3ccccc32)[nH]c(=O)n1Cc1ccc(F)cc1`, for which the outcome was inactive.
The same measure, in the same setting: in the case of `Cc1ccc(C2=CSC3=NS(=O)(=O)CCN23)cc1` it was “inactive”.
As for `Oc1oc(-c2cccc3ccccc23)nc1/C=N/c1nccs1`, the potentiation was 48.5% (active).
On the same count and under the same terms, as for `COc1ccc2nc(N=Nc3ccc(O)c4ccccc34)sc2c1`, the figure is 83.5% (active).
On the same count and under the same terms, in the case of `COCCn1c(=S)[nH]c2sc3c(c2c1=O)CCC(C)C3` (stereo not given) it was 191% (active).
For the molecule `COc1ccc(OC)c(-c2cc(C(=O)N3CCN(c4ccccc4)CC3)no2)c1`, the outcome was inactive.
As to `COc1ccc(C(=O)CC(=O)C(=O)Nc2ccccc2C(F)(F)F)cc1`, the potentiation is 38.5% (active).
Regarding `CC(=O)c1c(-c2ccccc2)c2cc([N+](=O)[O-])ccc2[nH]c1=O`, the result was inactive.
On to `CC1(C)Cc2c(sc3[nH]c(=S)n(Cc4ccccc4)c(=O)c23)CO1`, for which the potentiation is 63% (active).
As to `COC(=O)c1cn(NC(=O)Cc2ccc(Cl)c(Cl)c2)c(=O)c2ccccc12`, the outcome was inactive.
The same measure, in the same setting: as for `CCN(C(=O)c1cc2cc3ccc(C)cc3nc2o1)c1ccc(OC)cc1`, the entry is “inactive”.
As to `O=C(N/N=C1/C(=O)c2cccc3cccc1c23)c1ccc(Cl)cc1`, the potentiation was 83.5% (active).
On the same count and under the same terms, in the case of `Cc1ccc(-n2c(=S)[nH]c3c(oc4ccccc43)c2=O)cc1C` it was 23.5% (active).
For `O=C(NC(=S)NCCc1ccccc1)c1cccc(Cl)c1`, the potentiation is 141% (active).
Turning to `O=C(NC(=S)Nc1ccccc1Cl)c1ccco1`, the outcome was inactive.
Take `S=c1[nH]cnc2sc(-c3ccccc3)cc12`: the potentiation was 274% (active).
As for `Cc1cccc(C(=O)NNC(=O)C(=O)NC(C)(C)C)c1`, the potentiation is 30.5% (active).

Another test concerns the target Potassium voltage-gated channel subfamily KQT member 2 (Rattus norvegicus) (UniProt O88943). In words: KCNQ2 thallium flux enhancement – KCNQ2-CHO-K1 cells, selectivity assay for KCNQ1 potentiator project (AID 493009;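 active = mean duplicate potentiation above the buffer control mean plus 5 SD of buffer wells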;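 note: assay conditions were tuned for KCNQ1 rather than KCNQ2 modulators; signal is max minus min fluorescence divided by baseline after thallium stimulus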). As to conditions: FluxOR thallium flux fluorescence, at 10 µM; active compounds read high, scaled: buffer 0, activator control 100.
Take `Oc1c(Br)cc(Br)cc1C=NCc1ccc(F)cc1`: the potentiation was 146% (active).
The same measure, in the same setting: as for `O=c1c(O)c(-c2ccc3c(c2)OCO3)oc2ccccc12`, the figure is 162% (active).
The same measure, in the same setting: in the case of `Cc1ccc(-c2csc3nc[nH]c(=S)c23)cc1C` it was 222% (active).
As for `O=C(Nc1cc([N+](=O)[O-])ccc1N1CCCC1)c1cccs1`, the outcome was inactive.
Still for that read-out and setting: in the case of `O=C(NC(=S)Nc1ccc(N2CCOCC2)c(Cl)c1)c1sc2ccccc2c1Cl` it was “inactive”.
Same read-out and setting: as for `CC(=O)c1ccc(N2CCN(C(=O)c3ccc(NC(=O)C4CCCO4)cc3)CC2)cc1` (stereo not given), the entry is “inactive”.
`CC(=O)Nc1cc(NC(C)=O)cc(C(=O)OC(C)C(=O)Nc2ccc(S(=O)(=O)N3CCCC3)cc2)c1` (stereo not given): the potentiation is 216% (active).
For the molecule `O=C(N/N=C/c1c[nH]c2ccccc12)C1COc2ccccc2O1` (stereo not given), the outcome was inactive.
For `CCCCn1c(=S)[nH]c2ncccc2c1=O`, the potentiation is 173% (active).
Turning to `CN(Cc1nccs1)C(=O)c1ccc(OC2CCN(Cc3ccccn3)CC2)cc1`, the result was inactive.
For the molecule `Cc1ccccc1OC(=O)n1c(=S)oc2cc(Cl)ccc21`, the potentiation is 157% (active).
On to `CCOc1ccc(N2CC(C(=O)Nc3cc(Cl)ccc3-n3cncn3)CC2=O)cc1` (stereo not given), for which the result was inactive.
As to `COc1ccccc1NC(=O)C(=O)NNC(=O)COc1ccc2ccccc2c1`, the potentiation is 555% (active).
As for `Cc1cccc(NC(=S)NC(=O)c2cc(-c3ccccc3)nc3ccccc23)c1`, the outcome was inactive.
In the case of `CCCCCn1c(=O)c2ccccc2n2c(=S)[nH]nc12`, the potentiation is 158% (active).
As for `COC(=O)c1sc(-c2ccccc2)cc1NC(=O)C1CC1`, the result was inactive.
In the case of `Cc1ccc(N=Nc2ccc(O)c3ncccc23)cc1`, the potentiation is 229% (active).
Turning to `S=c1[nH]c(-c2ccccc2)cn1/N=C/c1cccc2ccccc12`, the potentiation is 184% (active).
`CCCN(CCC)CCNC(=O)Cn1cnc2sc(C)c(S(=O)(=O)N3CCOCC3)c2c1=O`: the result was inactive.
As to `CCOc1ccc(S(=O)(=O)N2CCCC(C(=O)NCCN3CCOCC3)C2)cc1Cl` (stereo not given), the potentiation is 250% (active).
Regarding `CCOC(=O)c1c(CN2CCN(CCO)CC2)n(C)c2cc(Br)c(OC)cc12`, the outcome was inactive.
Regarding `CC(C)n1cc(NC(=O)c2cc(-c3ccccc3)on2)cn1`, the potentiation was 236% (active).
For `COc1ccccc1-n1cnc2cc(NCc3ccco3)ccc21`, the outcome was inactive.
The same measure, in the same setting: as for `O=c1cc(N2CCc3ccccc32)[nH]c(=O)n1Cc1ccc(F)cc1`, the entry is “inactive”; as for `Cc1ccc(C2=CSC3=NS(=O)(=O)CCN23)cc1`, “inactive”.
`Oc1oc(-c2cccc3ccccc23)nc1/C=N/c1nccs1`: the potentiation was 164% (active).
Still for that read-out and setting: as for `COc1ccc2nc(N=Nc3ccc(O)c4ccccc34)sc2c1`, the figure is 188% (active); as for `COCCn1c(=S)[nH]c2sc3c(c2c1=O)CCC(C)C3` (stereo not given), 514% (active).
Take `COc1ccc(OC)c(-c2cc(C(=O)N3CCN(c4ccccc4)CC3)no2)c1`: the result was inactive.
`COc1ccc(C(=O)CC(=O)C(=O)Nc2ccccc2C(F)(F)F)cc1`: the potentiation is 147% (active).
In the case of `CC(=O)c1c(-c2ccccc2)c2cc([N+](=O)[O-])ccc2[nH]c1=O`, the outcome was inactive.
In the case of `CC1(C)Cc2c(sc3[nH]c(=S)n(Cc4ccccc4)c(=O)c23)CO1`, the potentiation was 198% (active).
On the same count and under the same terms, as for `COC(=O)c1cn(NC(=O)Cc2ccc(Cl)c(Cl)c2)c(=O)c2ccccc12`, the figure is 252% (active).
With `CCN(C(=O)c1cc2cc3ccc(C)cc3nc2o1)c1ccc(OC)cc1`, the outcome was inactive.
Turning to `O=C(N/N=C1/C(=O)c2cccc3cccc1c23)c1ccc(Cl)cc1`, the result was inactive.
With `Cc1ccc(-n2c(=S)[nH]c3c(oc4ccccc43)c2=O)cc1C`, the potentiation is 150% (active).
On the same count and under the same terms, as for `O=C(NC(=S)NCCc1ccccc1)c1cccc(Cl)c1`, the figure is 342% (active); as for `O=C(NC(=S)Nc1ccccc1Cl)c1ccco1`, 146% (active).
On the same count and under the same terms, as for `S=c1[nH]cnc2sc(-c3ccccc3)cc12`, the figure is 586% (active); as for `Cc1cccc(C(=O)NNC(=O)C(=O)NC(C)(C)C)c1`, 146% (active).
